Reference: ChEMBL document CHEMBL4725276, “Strategies towards potent trypanocidal drugs: Application of Rh-catalyzed [2 + 2 + 2] cycloadditions, sulfonyl phthalide annulation and nitroalkene reactions for the synthesis of substituted quinones and their evaluation against Trypanosoma cruzi” (Bioorg Med Chem, 2020)

Columns and labels:
Trypanosoma cruzi [1] = experiment: Trypanocidal activity against Trypanosoma cruzi Y strain bloodstream trypomastigotes isolated from infected Albino Swiss mouse assessed as lysis of parasite in presence of 5 % mouse blood incubated for 24 hrs by Neubauer chamber method; format: functional, organism-based
Procedure, shortened: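 Y-strain bloodstream trypomastigotes were isolated from infected mice at peak parasitemia by differential centrifugation and suspended at 10x10⁶ parasites/mL in DMES. They were mixed 1:1 with compound prepared at 2x final (DMSO final ≤0.1%) and incubated 24 h at 4 °C with 5% mouse blood, with benznidazole as control.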

[2] = Selectivity index, ratio of LD50 for cytotoxicity against albino Swiss mouse peritoneal macrophages to IC50 for Trypanocidal activity against Trypanosoma cruzi Y strain bloodstream trypomastigotes isolated from infected albino Swiss mouse in presence of 5 % mouse blood; format: toxicity; details: read-out: Selectivity Index
Procedure, shortened: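 Combines the macrophage LD₅₀/24 h with the trypanocidal IC₅₀/24 h, parasite assay run in 5% mouse blood at 4 °C. Y strain bloodstream trypomastigotes from infected Albino Swiss mice (peak parasitemia, differential centrifugation) were suspended at 10x10⁶/mL in DMES. They were mixed 1:1 with compound at twice the final concentration (DMSO ≤0.1% final) for 24 h. Neubauer chamber counts; IC₅₀ is 50% lysis; mean ± SD of at least three independent experiments.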

[3] = Cytotoxicity against albino Swiss mouse Peritoneal macrophages in presence of 5 % mouse blood incubated for 24 hrs by PrestoBlue dye based fluorescence assay; format: cell-based, Peritoneal macrophage; details: read-out: LD50
Procedure, shortened: (§1)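 Primary peritoneal macrophages from Albino Swiss mice, 2.5 x 10⁴ cells/well in RPMI-1640 (pH 7.2, 10% foetal bovine serum, 2 mM glutamine), preincubated 24 h at 37 °C. Treated in fresh supplemented medium for 24 h at 37 °C. PrestoBlue added, 2 h incubation, read at 560 and 590 nm. LC₅₀/24 h is the concentration damaging 50% of cells, from reduction relative to untreated cells.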

Trypanosoma cruzi [4] = experiment: Trypanocidal activity against Trypanosoma cruzi Y strain bloodstream trypomastigotes isolated from infected Albino Swiss mouse assessed as lysis of parasite in absence of mouse blood incubated for 24 hrs by Neubauer chamber method; format: functional, organism-based
Procedure, shortened: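 Bloodstream trypomastigotes (Y strain) were taken from mice at peak parasitemia by differential centrifugation and resuspended at 10x10⁶/mL in DMES. Equal volumes of suspension and compound at twice final concentration (DMSO final ≤0.1%) were incubated 24 h at 37 °C with no blood added, with benznidazole as control.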

[5] = Selectivity index, ratio of LD50 for cytotoxicity against albino Swiss mouse peritoneal macrophages to IC50 for Trypanocidal activity against Trypanosoma cruzi Y strain bloodstream trypomastigotes isolated from infected albino Swiss mouse in absence of mouse blood; format: toxicity; details: read-out: Selectivity Index
Procedure, shortened: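 Combines the macrophage LD₅₀/24 h with the trypanocidal IC₅₀/24 h, parasite assay run without blood at 37 °C. Y strain bloodstream trypomastigotes were taken from infected Albino Swiss mice at peak parasitemia by differential centrifugation, at 10x10⁶/mL in DMES. They were mixed 1:1 with compound at twice the final concentration (DMSO ≤0.1% final) for 24 h. Neubauer counts; IC₅₀ is 50% lysis.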

Trypanosoma cruzi [6] = experiment: Potency index, ratio of benznidazole IC50 to compound IC50 for trypanocidal activity against Trypanosoma cruzi Y strain bloodstream trypomastigotes isolated from infected Albino Swiss mouse assessed as lysis of parasite in presence of 5 % mouse blood incubated for 24 hrs by Neubauer chamber method; format: functional
[7] = Cytotoxicity against albino Swiss mouse Peritoneal macrophages in absence of mouse blood incubated for 24 hrs in absence of mouse blood by PrestoBlue dye based fluorescence assay; format: cell-based, Peritoneal macrophage; details: read-out: LD50; procedure, shortened: as §1

COc1ccc(-n2cc(-c3ccccc3)c3c2C(=O)c2ccccc2C3=O)cc1 showed an IC50 (Trypanosoma cruzi [1]) of over 500 µM.
For COc1ccc(-n2cc(-c3ccc(Cl)cc3)c3c2C(=O)c2ccccc2C3=O)cc1, the IC50 (Trypanosoma cruzi [1]) was over 500 µM.
Compound Cc1ccc(-c2cn(-c3cccc(Br)c3)c3c2C(=O)c2ccccc2C3=O)cc1 has an IC50 (Trypanosoma cruzi [1]) of over 500 µM.
Work on O=C1c2ccccc2C(=O)c2c(-c3ccc(F)cc3)coc21 yielded an IC50 (Trypanosoma cruzi [1]) of over 500 µM.
Compound O=C1c2ccccc2C(=O)c2c(-c3ccccc3[N+](=O)[O-])coc21 has an IC50 (Trypanosoma cruzi [1]) of over 500 µM.
With COc1ccc(-n2cc(-c3ccc(C)cc3)c3c2C(=O)c2ccccc2C3=O)cc1 the IC50 (Trypanosoma cruzi [1]) was over 500 µM.
COc1ccc(-c2cn(-c3ccc(Cl)cc3)c3c2C(=O)c2ccccc2C3=O)cc1 showed an IC50 (Trypanosoma cruzi [1]) of over 500 µM.
In the case of CSc1ccc(-c2coc3c2C(=O)c2ccccc2C3=O)cc1, the IC50 (Trypanosoma cruzi [1]) is reported as over 500 µM.
With Cc1ccc(-c2cn(-c3ccc(C)cc3)c3c2C(=O)c2ccccc2C3=O)cc1 the IC50 (Trypanosoma cruzi [1]) was over 500 µM.
Work on COc1ccc(-c2cn(-c3ccc(OC)cc3)c3c2C(=O)c2ccccc2C3=O)cc1 yielded an IC50 (Trypanosoma cruzi [1]) of over 500 µM.
Compound COc1ccc(-c2cn(-c3ccccc3)c3c2C(=O)c2ccccc2C3=O)cc1 has an IC50 (Trypanosoma cruzi [1]) of over 500 µM.
In the case of Cc1ccc(-c2cn(-c3ccc(Br)cc3)c3c2C(=O)c2ccccc2C3=O)cc1, the IC50 (Trypanosoma cruzi [1]) is reported as over 500 µM.
With O=C1c2ccccc2C(=O)c2c(-c3ccc(Br)cc3)coc21 the IC50 (Trypanosoma cruzi [1]) was over 500 µM.
COc1ccc(-n2cc(-c3ccc(F)cc3)c3c2C(=O)c2ccccc2C3=O)cc1 gave an IC50 (Trypanosoma cruzi [1]) of over 500 µM.
With COc1ccc(-c2cn(-c3ccc(F)cc3)c3c2C(=O)c2ccccc2C3=O)cc1 the IC50 (Trypanosoma cruzi [1]) was over 500 µM.
Compound COc1ccc(-c2coc3c2C(=O)c2ccccc2C3=O)cc1 has an IC50 (Trypanosoma cruzi [1]) of over 500 µM.
Work on COc1ccc(-n2cc(-c3ccco3)c3c2C(=O)c2ccccc2C3=O)cc1 yielded an IC50 (Trypanosoma cruzi [1]) of over 500 µM.
With O=C1c2ccccc2C(=O)c2c(-c3cccs3)coc21 the IC50 (Trypanosoma cruzi [1]) was over 500 µM.
O=C1c2ccccc2C(=O)c2c1oc1ccccc21 gave an IC50 (Trypanosoma cruzi [1]) of over 500 µM.
Work on COC(=O)C1(C(=O)OC)Cc2cc3c(cc2C1)C(=O)C(c1ccccc1OC)=CC3=O yielded an IC50 (Trypanosoma cruzi [1]) of 102 µM.
In the case of COC(=O)C1(C(=O)OC)Cc2cc3c(c(O)c2C1)C(=O)C=C(OC)C3=O, the IC50 (Trypanosoma cruzi [1]) is reported as over 500 µM.
In the case of COC(=O)C1(C(=O)OC)Cc2cc3c(cc2C1)C(=O)C(c1ccccc1)=CC3=O, the IC50 (Trypanosoma cruzi [1]) is reported as 369 µM.
Compound Cc1ccc(S(=O)(=O)n2c3ccccc3c3c(-c4ccccc4)c4c(cc32)C(=O)C=CC4=O)cc1 has an IC50 (Trypanosoma cruzi [1]) of 122 µM.
In the case of COC(=O)C1(C(=O)OC)Cc2cc3c(cc2C1)C(=O)C(Cl)=CC3=O, the IC50 (Trypanosoma cruzi [1]) is reported as 56.6 µM, the selectivity ratio [2] is reported as 0.09 and the CC50 at 24 h [3] is reported as 5 µM.
For CC(=O)CCC1=C(c2ccco2)C(=O)c2ccccc2C1=O, the IC50 (Trypanosoma cruzi [1]) was over 500 µM.
In the case of Cc1cc2oc3c(c2cc1C)C(=O)c1ccccc1C3=O, the IC50 (Trypanosoma cruzi [1]) is reported as over 500 µM.
COC(=O)C1(C(=O)OC)Cc2c(O)c3c(c(O)c2C1)C(=O)C(OC)=CC3=O gave an IC50 (Trypanosoma cruzi [1]) of over 500 µM.
COC1=CC(=O)c2cc3c(c(-c4ccc5c(c4)OCO5)c2C1=O)COC3=O gave an IC50 (Trypanosoma cruzi [1]) of over 500 µM.
Cc1ccc2oc3c(c2c1)C(=O)c1ccccc1C3=O showed an IC50 (Trypanosoma cruzi [1]) of over 500 µM.
For O=C1C=CC(=O)c2c1cc1oc3ccccc3c1c2-c1ccccc1, the IC50 (Trypanosoma cruzi [1]) was 247 µM.
Work on COC(=O)C1(C(=O)OC)Cc2cc3c(cc2C1)C(=O)C(N(C)c1ccccc1)=CC3=O yielded an IC50 (Trypanosoma cruzi [1]) of over 500 µM.
Compound CCCCc1c2c(c(CCCC)c3c1C(=O)C=CC3=O)CN(S(=O)(=O)c1ccc(C)cc1)C2 has an IC50 (Trypanosoma cruzi [1]) of over 500 µM.
Compound COC(=O)C1(C(=O)OC)Cc2c(c(-c3ccccc3)c3c(c2-c2ccccc2)C(=O)C=CC3=O)C1 has an IC50 (Trypanosoma cruzi [4]) of 0.44 µM, a selectivity ratio [5] of 3.7 and an IC50 (Trypanosoma cruzi [1]) of 2.5 µM. It also gave a selectivity ratio [2] of 0.6 and a CC50 at 24 h [3] of 1.6 µM.
With CCOc1cccc2c3c(oc12)C(=O)c1ccccc1C3=O the IC50 (Trypanosoma cruzi [1]) was over 500 µM.
With Cc1ccc(S(=O)(=O)N2Cc3cc4c(cc3C2)C(=O)C=CC4=O)cc1 the IC50 (Trypanosoma cruzi [1]) was over 500 µM.
CCCCn1cc(-c2ccc(Cl)cc2)c2c1C(=O)c1ccccc1C2=O gave an IC50 (Trypanosoma cruzi [1]) of over 500 µM.
With COC(=O)C1(C(=O)OC)Cc2cc3c(cc2C1)C(=O)C(I)=CC3=O the IC50 (Trypanosoma cruzi [1]) was 51.3 µM, the selectivity ratio [2] was 0.03 and the CC50 at 24 h [3] was 1.6 µM.
In the case of CC(=O)CCC1=C(c2ccc(F)cc2)C(=O)c2ccccc2C1=O, the IC50 (Trypanosoma cruzi [1]) is reported as 114 µM and the CC50 at 24 h [3] is reported as 65.4 µM.
With COC(=O)C1(C(=O)OC)Cc2c(c(-c3ccc(OC)cc3)c3c(c2-c2ccc(OC)cc2)C(=O)C=CC3=O)C1 the IC50 (Trypanosoma cruzi [4]) was 0.14 µM, the selectivity ratio [5] was 13.9 and the IC50 (Trypanosoma cruzi [1]) was 2.3 µM. For the same compound, the selectivity ratio [2] was 0.81 and the CC50 at 24 h [3] was 1.9 µM.
O=C1C=CC(=O)c2cc3c(cc21)CCC3 gave an IC50 (Trypanosoma cruzi [1]) of 49.2 µM, a selectivity ratio [2] of 0.03 and a CC50 at 24 h [3] of 1.7 µM. The “Ratio IC50” value (Trypanosoma cruzi [6]) was 2.
In the case of COC(=O)C1(C(=O)OC)Cc2c(c(-c3ccc(F)cc3)c3c(c2-c2ccc(F)cc2)C(=O)C=CC3=O)C1, the IC50 (Trypanosoma cruzi [4]) is reported as 0.32 µM, the selectivity ratio [5] is reported as 9.3 and the IC50 (Trypanosoma cruzi [1]) is reported as 3.3 µM. For the same compound, the selectivity ratio [2] was 0.89 and the CC50 at 24 h [3] was 3 µM.
With O=C1C=CC(=O)c2cc3c(cc21)COC3 the IC50 (Trypanosoma cruzi [1]) was 193 µM.
With COc1ccc(C2=C(CCC(C)=O)C(=O)c3ccccc3C2=O)cc1 the IC50 (Trypanosoma cruzi [1]) was 109 µM, the selectivity ratio [2] was 1.38 and the CC50 at 24 h [3] was 79 µM.
COC(=O)C1(C(=O)OC)Cc2cc3c(cc2C1)C(=O)C(OC)=CC3=O gave an IC50 (Trypanosoma cruzi [1]) of over 500 µM.
COC(=O)C1(C(=O)OC)Cc2cc3c(cc2C1)C(=O)C(c1ccccc1Br)=CC3=O gave an IC50 (Trypanosoma cruzi [1]) of 51.5 µM, a selectivity ratio [2] of 0.07 and a CC50 at 24 h [3] of 3.8 µM.
With COC(=O)C1(C(=O)OC)Cc2c(C)c3c(c(C)c2C1)C(=O)C=CC3=O the IC50 (Trypanosoma cruzi [1]) was over 500 µM.
Compound COC(=O)C1(C(=O)OC)Cc2cc3c(cc2C1)C(=O)C=CC3=O has an IC50 (Trypanosoma cruzi [1]) of 51.5 µM, a selectivity ratio [2] of 0.03 and a CC50 at 24 h [3] of 1.6 µM.
COC(=O)C1(C(=O)OC)Cc2cc3c(c(C(=O)O)c2C1)C(=O)C=CC3=O gave an IC50 (Trypanosoma cruzi [1]) of over 500 µM.
COC(=O)C1(C(=O)OC)Cc2cc3c(cc2C1)C(=O)C(C)=C(C)C3=O gave an IC50 (Trypanosoma cruzi [1]) of over 500 µM.
Work on COC(=O)C1(C(=O)OC)Cc2cc3c(c(CO[Si](C)(C)C(C)(C)C)c2C1)C(=O)C=CC3=O yielded an IC50 (Trypanosoma cruzi [1]) of over 500 µM.
COC(=O)C1(C(=O)OC)Cc2cc3c(cc2C1)C(=O)C(c1ccc(C(F)(F)F)cc1)=CC3=O showed an IC50 (Trypanosoma cruzi [1]) of 362 µM.
CCCCc1c2c(cc3c1C(=O)C=CC3=O)CC(C(=O)OC)(C(=O)OC)C2 gave an IC50 (Trypanosoma cruzi [1]) of 64.4 µM, a selectivity ratio [2] of 0.07 and a CC50 at 24 h [3] of 4.2 µM.
For COC(=O)C1(C(=O)OC)Cc2cc3c(cc2C1)C(=O)c1ccccc1C3=O, the IC50 (Trypanosoma cruzi [1]) was over 500 µM.
For COC(=O)C1(C(=O)OC)Cc2cc3c(cc2C1)C(=O)C(Br)=CC3=O, the IC50 (Trypanosoma cruzi [1]) was 150 µM.
COc1ccc2oc3c(c2c1)C(=O)c1ccccc1C3=O showed an IC50 (Trypanosoma cruzi [1]) of over 500 µM.
Compound O=C(Cn1ccnc1[N+](=O)[O-])NCc1ccccc1 [BENZNIDAZOLE] has an IC50 (Trypanosoma cruzi [4]) of 8.8 µM and a CC50 at 24 h [7] of over 1000 µM.
